Active and inactive are the calls of the source. The rule behind the calls is not given here.
Assays:
Mus musculus [1] = assay: Anticonvulsant activity in Swiss mouse assessed as protection against maximal electroshock-induced seizures at 30 mg/kg, ip administered 30 mins before electroshock challenge measured after 30 mins; format: functional, organism-based; set-up: dose 30 mg/kg
Procedure, shortened: (§1)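 Swiss mice (18-22 g) given the test compound i.p. in DMSO at 30, 100 or 300 mg/kg for phase I screening. Maximal electroshock was applied 30 min after dosing, and protection against the MES-induced seizure was scored.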

Mus musculus [2] = assay: Anticonvulsant activity in Swiss mouse assessed as protection against subcutaneous pentylenetetrazol-induced seizures at 100 mg/kg, ip after 30 mins; format: functional, organism-based; set-up: dose 100 mg/kg
Procedure, shortened: (§2)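 Swiss mice (18-22 g) were dosed i.p. in DMSO at 30, 100 or 300 mg/kg. Pentylenetetrazol (85 mg/kg) was then injected s.c. Protection meant no clonic spasms lasting at least 5 s over a 30 min period after test compound administration.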

Mus musculus [3] = assay: Anticonvulsant activity in ip dosed Swiss mouse assessed as protection against maximal electroshock-induced seizures administered 30 mins before electroshock challenge measured after 30 mins; format: functional
Procedure, shortened: (§3)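 Phase II quantification in Swiss mice (18-22 g), with compounds dissolved in DMSO and given i.p. Groups of 10 mice received a range of doses until at least three points fell within 10-90% protection against MES-induced seizures. ED50 and 95% confidence intervals were derived by the trimmed Spearman-Karber method.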

Mus musculus [4] = assay: Anticonvulsant activity in ip dosed Swiss mouse assessed as protection against maximal electroshock-induced seizures after 30 mins; format: functional; settings: 0.5 h; procedure, shortened: as §3
[5] = Neurotoxicity against Swiss mouse after 4 hrs by rotarod ataxia test; format: toxicity, organism-based; settings: in vivo
Procedure, shortened: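 Neurologic deficit was scored in Swiss mice (18-22 g) by rotarod ataxia test after i.p. dosing in DMSO (phase I: 30, 100, 300 mg/kg, assessed at 30 min and 4 h). For TD50, groups of 10 mice received a range of doses giving at least three points within 10-90% minimal neurotoxicity, calculated by trimmed Spearman-Karber with 95% confidence intervals.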

Mus musculus [6] = species on record: Mus musculus; assay: Protective index, ratio of TD50 for Swiss mouse to ED50 for Swiss mouse by maximal electroshock-induced seizures test; format: functional
Mus musculus [7] = assay: Protective index, ratio of TD50 for Swiss mouse to ED50 for Swiss mouse by subcutaneous pentylenetetrazol-induced seizure test; format: functional
Mus musculus [8] = assay: Anticonvulsant activity in Swiss mouse assessed as protection against subcutaneous pentylenetetrazol-induced seizures at 30 mg/kg, ip after 30 mins; format: functional, organism-based; set-up: dose 30 mg/kg; procedure, shortened: as §2
Mus musculus [9] = assay: Anticonvulsant activity in Swiss mouse assessed as protection against subcutaneous pentylenetetrazol-induced seizures at 300 mg/kg, ip after 30 mins; format: functional, organism-based; set-up: dose 300 mg/kg; procedure, shortened: as §2
Mus musculus [10] = assay: Anticonvulsant activity in Swiss mouse assessed as protection against maximal electroshock-induced seizures at 100 mg/kg, ip administered 30 mins before electroshock challenge measured after 30 mins; format: functional, organism-based; set-up: dose 100 mg/kg; procedure, shortened: as §1
Mus musculus [11] = assay: Anticonvulsant activity in Swiss mouse assessed as protection against maximal induced seizures at 300 mg/kg, ip administered 30 mins before electroshock challenge measured after 30 mins; format: functional, organism-based; set-up: dose 300 mg/kg; procedure, shortened: as §1

SMILES	Activity (Mus musculus [1])	Activity (Mus musculus [2])	ED50 (Mus musculus [3]) [mg/kg]	ED50 (Mus musculus [4]) [mg/kg]	TD50 at 4 h [5] [mg/kg]	PI (Mus musculus [6])	PI (Mus musculus [7])	Activity (Mus musculus [8])	Activity (Mus musculus [9])	Activity (Mus musculus [10])	Activity (Mus musculus [11])
CCCCCOc1ccc2c(c1)CCCc1n[nH]c(=O)n1-2	Active	Active	24.6	24.6	> 1120	>45.4	>29.4	–	–	–	–
CCCCCCCCOc1ccc2c(c1)CCCc1n[nH]c(=O)n1-2	–	Active	20.7	20.7	> 1120	>54	>22.2	–	–	–	–
O=c1[nH]nc2n1-c1ccc(OCc3ccccc3F)cc1CCC2	Active	–	18.4	–	> 931	>50.6	–	inactive	inactive	–	–
O=c1[nH]nc2n1-c1ccc(OCc3cccc(Cl)c3)cc1CCC2	–	–	26.4	–	> 931	>35.3	–	–	–	–	–
O=c1[nH]nc2n1-c1ccc(OCc3ccc(Cl)cc3)cc1CCC2	–	–	40.1	–	> 931	>23.2	–	–	inactive	Active	–
O=c1[nH]nc2n1-c1ccc(OCc3cccc(F)c3)cc1CCC2	Active	inactive	17.6	–	> 931	>52.9	–	inactive	–	–	–
COc1ccc2c(c1)CCCc1n[nH]c(=O)n1-2	–	inactive	–	–	–	–	–	inactive	inactive	–	Active
CCCCOc1ccc2c(c1)CCCc1n[nH]c(=O)n1-2	–	Active	37.3	37.3	> 1120	>29.9	>17	–	–	Active	–
O=c1[nH]nc2n1-c1ccc(OCc3ccccc3)cc1CCC2	–	–	30.5	–	> 931	>30.5	–	–	–	Active	–
O=c1[nH]nc2n1-c1ccc(OCc3ccc(F)cc3)cc1CCC2	–	–	22.8	–	> 931	>40.8	–	inactive	–	–	–
CCCCCCCOc1ccc2c(c1)CCCc1n[nH]c(=O)n1-2	Active	Active	17.6	17.6	> 1120	>63.4	>25.9	–	–	–	–
Cc1ccc(COc2ccc3c(c2)CCCc2n[nH]c(=O)n2-3)cc1	–	inactive	50	–	> 931	>18.6	–	inactive	–	–	–
O=c1[nH]nc2n1-c1ccc(OCc3ccc(Br)cc3)cc1CCC2	–	–	55.8	–	> 931	>16.7	–	–	–	Active	–
CCCOc1ccc2c(c1)CCCc1n[nH]c(=O)n1-2	–	–	75.5	–	> 931	>12.3	–	inactive	–	–	–
CCCCCCOc1ccc2c(c1)CCCc1n[nH]c(=O)n1-2	Active	Active	17.9	17.9	> 1120	>62.4	>24	–	–	–	–
O=c1[nH]nc2n1-c1ccc(OCc3ccccc3Cl)cc1CCC2	–	inactive	32.9	–	> 931	>28.3	–	–	–	Active	–
NC(=O)N1c2ccccc2C=Cc2ccccc21 [CARBAMAZEPINE]	–	–	9.2	9.2	74.4	–	<0.74	–	–	–	–

From ChEMBL document CHEMBL1759940, “Synthesis and anticonvulsant activity of 8-alkoxy-5,6-dihydro-4H-[1,2,4]triazolo[4,3-a][1]benzazepin-1-one derivatives” (Eur J Med Chem, 2011)
